Data reported in ChEMBL document CHEMBL1649398, “Synthesis and evaluation of tumor cell growth inhibition of methyl 3-amino-6-[(hetero)arylethynyl]thieno[3,2-b]pyridine-2-carboxylates. Structure-activity relationships, effects on the cell cycle and apoptosis” (Eur J Med Chem, 2011).

How the values were obtained:
NCI-H460 [1] = test: Growth inhibition of human NCI-H460 cells after 48 hrs by SRB assay; type: functional; conditions: NCI-H460, 48 h
Procedure, shortened: (§1)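 Adherent cells kept in RPMI-1640 with 5% heat-inactivated FBS, 2 mM glutamine and antibiotics at 37 °C, 5% CO₂. Plated at 1.5 ×10⁵ cells/mL (MCF-7) or 0.75 ×10⁵ cells/mL (A375-C5, NCI-H460) and grown 24 h. […] TCA fixation, SRB stain, absorbance 492 nm. GI₅₀ is 50% inhibition of net growth; mean ± SEM, three experiments in duplicate.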

[2] = Growth inhibition of human A375-C5 cells after 48 hrs by SRB assay; type: functional; conditions: A375-C5, 48 h; procedure, shortened: as §1
MCF7 = test: Growth inhibition of human MCF7 cells after 48 hrs by SRB assay; type: functional; conditions: MCF7, 48 h; procedure, shortened: as §1
NCI-H460 [3] = test: Cell cycle arrest in human NCI-H460 cells assessed as accumulation at G2/M phase at GI50 after 48 hrs by flow cytometry; type: functional
NCI-H460 [4] = test: Cell cycle arrest in human NCI-H460 cells assessed as accumulation at G0/G1 phase at GI50 after 48 hrs by flow cytometry; type: functional
NCI-H460 [5] = test: Induction of apoptosis in human NCI-H460 cells at GI50 after 48 hrs by V-FITC/propidium iodide staining-based flow cytometry; type: functional
NCI-H460 [6] = test: Cell cycle arrest in human NCI-H460 cells assessed as accumulation at S phase at GI50 after 48 hrs by flow cytometry; type: functional
[7] = Solubility of the compound in DMSO at 150 uM; type: physicochemical

Compound | GI50 (NCI-H460 [1]) | GI50 (MCF7) | solubility [7] | GI50 [2] | Activity (NCI-H460 [3]) | Activity (NCI-H460 [4]) | Activity (NCI-H460 [5]) | Activity (NCI-H460 [6])
COC(=O)c1sc2cc(C#Cc3cccnc3)cnc2c1N | > 150 µM | > 150 µM |  | > 150 µM |  |  |  | 
COC(=O)c1sc2cc(C#Cc3ccccc3)cnc2c1N | > 150 µM | > 150 µM |  | > 150 µM |  |  |  | 
COC(=O)c1sc2cc(C#Cc3ccccc3OC)cnc2c1N | > 47.3 µM | > 47.3 µM |  | > 47.3 µM |  |  |  | 
COC(=O)c1sc2cc(C#Cc3ccccc3F)cnc2c1N | > 150 µM | > 150 µM |  | > 150 µM |  |  |  | 
C[S+](C)[O-] [DIMETHYL SULFOXIDE] |  |  |  |  | 16.1% | 55.1% | 12.2% | 28.8%
COc1cccc2c1C(=O)c1c(O)c3c(c(O)c1C2=O)C[C@@](O)(C(=O)CO)C[C@@H]3O[C@H]1C[C@H](N)[C@H](O)[C@H](C)O1 [DOXORUBICIN] |  |  | Insoluble |  |  |  |  | 

The next lines start with results.

GI50 (NCI-H460 [1]) | GI50 (MCF7) | solubility [7] | Compound | GI50 [2] | Activity (NCI-H460 [3]) | Activity (NCI-H460 [4]) | Activity (NCI-H460 [5]) | Activity (NCI-H460 [6])
24.8 µM | 27.7 µM |  | COC(=O)c1sc2cc(C#Cc3ccsc3)cnc2c1N | 29.6 µM |  |  |  | 
49 µM | 33.4 µM |  | COC(=O)c1sc2cc(C#Cc3cccc(OC)c3)cnc2c1N | > 75 µM |  |  |  | 
0.32 µM | 0.46 µM |  | COC(=O)c1sc2cc(C#Cc3ccc(OC)cc3)cnc2c1N | > 37.5 µM | 18.3% | 59.7% | 18.7% | 22%
5.7 µM | 4.1 µM |  | COC(=O)c1sc2cc(C#Cc3ccccc3N)cnc2c1N | 3.1 µM | 24.6% | 54.7% | 25.3% | 23.1%
11.5 µM | 10.8 µM |  | COC(=O)c1sc2cc(C#Cc3cccc(N)c3)cnc2c1N | 11.6 µM |  |  |  | 
8.9 µM | 2.6 µM |  | COC(=O)c1sc2cc(C#Cc3ccc(N)cc3)cnc2c1N | 4.8 µM | 13.4% | 68% | 17% | 18.6%
16.6 µM | 20.6 µM |  | COC(=O)c1sc2cc(C#Cc3ccc(N(C)C)cc3)cnc2c1N | 17.7 µM |  |  |  | 
24 µM | 29 µM |  | COC(=O)c1sc2cc(C#Cc3ccc(F)cc3)cnc2c1N | 48.4 µM |  |  |  | 
34.9 µM | 37.4 µM |  | COC(=O)c1sc2cc(C#Cc3ccccn3)cnc2c1N | 13.9 µM |  |  |  | 
